{"source": "paper PMC7438818", "about": "(CPT: Pharmacometrics & Systems Pharmacology, 2020)", "key": {"[1]": {"tested_on": "TNFα release", "experiment": "TNFα PK/PD model, lipopolysaccharide-stimulated whole blood ex vivo assay", "type": "in vivo, human", "conditions": "for Sigmoidicity parameter γ: Imax-model of TNFα inhibition", "in_short": "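Whole blood was drawn straight into LPS-containing tubes and incubated, then ex vivo TNFα was measured. With PK parameters fixed, one common sigmoid Imax model was fitted for both compounds, driven by a weighted sum of plasma and transduction-compartment concentrations. The weight was estimated from data. The driving concentration was total for the test compound and unbound for the reference steroid. Nonlinear mixed effects, FOCE.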"}, "[2]": {"type": "in vivo, human", "in_short": "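Data pooled from single ascending dose (2–155 mg) and multiple ascending dose (10, 20, 40, 80, 125 mg) studies in healthy volunteers; prediabetic obese cohort and sub-LLOQ (5 nM) data excluded. Two-compartment model with first-order absorption and lag time on total plasma concentrations. Oral dose entered as a linear covariate on relative bioavailability and as a covariate on absorption rate. Lognormal interoccasion variability for days 1 and 5. Fitted by nonlinear mixed effects, FOCE.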"}, "[3]": {"tested_on": "release of the cytokines TNFα, interferon-γ, interleukin-6, interleukin-8, macrophage inflammatory protein-1α and -1β", "type": "in vivo, human", "conditions": "total plasma concentrations; six pro-inflammatory cytokines", "in_short": "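Static nonlinear mixed effects sigmoid Imax models related observed total plasma drug concentrations to ex vivo LPS-stimulated release of TNFα, IFN-γ, IL-6, IL-8, MIP-1α and MIP-1β. Data were pooled from the single and multiple ascending dose studies. Lognormal between-subject variability was used, with lognormal residual error (additive on log scale). Models were estimated by FOCE.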"}, "[4]": {"tested_on": "TNFα release", "experiment": "Simulated dose-response and equipotent dose relationship from the PK/PD model", "type": "in vivo, human", "conditions": "for TNFα inhibition at the highest studied doses: dose-response curves", "in_short": "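The fitted PK/PD model was simulated to give dose-response curves, with response defined as average TNFα inhibition over 24 h after 5 consecutive daily oral doses. Confidence intervals came from repeated simulations using parameters sampled from the estimated covariance matrix. Equipotent doses were defined as those giving the same average inhibition. Their confidence intervals accounted simultaneously for the uncertainty of both dose-responses.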"}, "[5]": {"conditions": "ref data on file, AstraZeneca; cited from earlier work"}, "[6]": {"type": "in vivo, human", "remark": "listed apart in the source"}, "[7]": {"conditions": "literature average of plasma protein binding parameters ref 24, 25, 26, 27; cited from earlier work"}, "[8]": {"conditions": "average over 24 hours following 5 consecutive daily doses"}, "[9]": {"conditions": "unbound prednisolone, oral (apparent)"}}, "note": "Like-named read-outs stand apart in the source and are kept apart here.", "data": [{"smiles": "CC(C)[C@H](NC(=O)C(C)(F)F)[C@H](Oc1ccc2c(cnn2-c2ccc(=O)n(C)c2)c1)c1ccccc1", "note": "[AZD9567]", "values": [{"measurement": "Sigmoidicity parameter γ", "setting": "[1]", "result": 1.40}, {"measurement": "Potency as inhibitor of TNFα release relative to prednisolone", "setting": "[1]; unbound IC50 4.87 nM vs 17.0 nM", "result": "~ 3.5 fold"}, {"measurement": "Absorption rate constant ka0", "setting": "[2]; absorption rate in the limit of zero dose", "result": 38.2, "unit": "h⁻¹"}, {"measurement": "Covariate model (dose on F) s", "setting": "[2]; decrease in relative bioavailability F per mg dose, F=1-s×Dose", "result": 0.00253, "unit": "mg⁻¹"}, {"measurement": "Covariate model (dose on ka) α", "setting": "[2]; dose-dependent absorption rate", "result": 0.0592, "unit": "mg⁻¹"}, {"measurement": "Covariate model (dose on ka) λ", "setting": "[2]; dose-dependent absorption rate", "result": 0.103}, {"measurement": "Decrease of relative bioavailability", "setting": "[2]; for every additional 4 mg AZD9567 dosed", "result": "~ 1 % unit"}, {"measurement": "half-life", "setting": "[2]; human, plasma, oral", "result": 4.4, "unit": "h"}, {"measurement": "Unbound clearance relative to prednisolone", "setting": "[2]; implied by the low fraction unbound", "result": "more than fivefold higher unbound clearance"}, {"measurement": "Intercompartment clearance Q", "setting": "[2]; total AZD9567", "result": 0.500, "unit": "L/h"}, {"measurement": "Peripheral volume of distribution Vp", "setting": "[2]; total AZD9567", "result": 392, "unit": "L"}, {"measurement": "Clearance CL", "setting": "[2]; total AZD9567, oral", "result": 3.70, "unit": "L/h"}, {"measurement": "Central volume of distribution Vc", "setting": "[2]; total AZD9567, oral (apparent)", "result": 26.8, "unit": "L"}, {"measurement": "Contribution of the first phase to AUC", "setting": "[2]; two-compartment model", "result": 88, "unit": "%"}, {"measurement": "Inhibition of cytokine release", "setting": "[3]", "result": "inhibited the release of the cytokines"}, {"measurement": "Average TNFα inhibition", "setting": "[4]; AZD9567 40 mg, average over 24 hours following 5 consecutive daily doses", "result": 43, "unit": "%"}, {"measurement": "TNFα inhibition at the highest studied doses", "setting": "[4]; [8]", "result": "60–75%"}, {"measurement": "Equipotent dose of AZD9567 (95% CI)", "setting": "[4]; equipotent to prednisolone 20 mg", "result": 40, "unit": "mg"}, {"measurement": "Doses required for equipotency relative to prednisolone", "setting": "[4]; in vivo", "result": "roughly twofold higher doses"}, {"measurement": "Unbound fraction", "setting": "[5]", "result": "^c Derived from the estimate of IC50 for total AZD9567 concentrations using an unbound fraction of 0.637%."}]}, {"smiles": "C[C@]12C=CC(=O)C=C1CC[C@@H]1[C@@H]2[C@@H](O)C[C@@]2(C)[C@H]1CC[C@]2(O)C(=O)CO", "note": "[prednisolone]", "values": [{"measurement": "half-life", "setting": "[6]; human, plasma, oral", "result": 1.9, "unit": "h"}, {"measurement": "Contribution of the first phase to AUC", "setting": "[6]; unbound prednisolone", "result": 66, "unit": "%"}, {"measurement": "Inter-compartment clearance Q", "setting": "[6]; unbound prednisolone", "result": 5.81, "unit": "L/h"}, {"measurement": "Mean transit time tm", "setting": "[6]; unbound prednisolone", "result": 0.772, "unit": "h"}, {"measurement": "Peripheral volume of distribution Vp", "setting": "[6]; unbound prednisolone", "result": 23.6, "unit": "L"}, {"measurement": "Central volume of distribution Vc", "setting": "[6]; [9]", "result": 352, "unit": "L"}, {"measurement": "Clearance CL", "setting": "[6]; [9]", "result": 110, "unit": "L/h"}, {"measurement": "No. of transit compartments n", "setting": "[6]; unbound prednisolone, transit compartment absorption", "result": 8.11}, {"measurement": "Sigmoidicity parameter γ", "setting": "[1]", "result": 1.33}, {"measurement": "Unbound fraction, high limit, literature average", "setting": "[7]", "result": 53, "unit": "%"}, {"measurement": "Unbound fraction, low limit, literature average", "setting": "[7]", "result": 9, "unit": "%"}, {"measurement": "Inhibition of cytokine release", "setting": "[3]", "result": "inhibited the release of the cytokines"}, {"measurement": "TNFα inhibition at the highest studied doses", "setting": "[4]; [8]", "result": "60–75%"}, {"measurement": "Equipotent dose of prednisolone", "setting": "[4]; equipotent to 40 mg AZD9567, 95% CI of 14–29 mg", "result": 20, "unit": "mg"}, {"measurement": "Estimated TNFα inhibition", "setting": "[4]; prednisolone 20 mg, average over 24 hours following 5 consecutive daily doses", "result": 43, "unit": "%"}]}]}
